The values that follow come from ChEMBL document CHEMBL1687738, “Effect of Candida glabrata FKS1 and FKS2 mutations on echinocandin sensitivity and kinetics of 1,3-beta-D-glucan synthase: implication for the existing susceptibility breakpoint” (Antimicrob Agents Chemother, 2009).

As usually defined, the MIC is the smallest concentration in the dilution series that meets the test's criterion for growth inhibition. As usually defined, the IC50 is the concentration that inhibits the measured activity by half. A lower IC50 goes with greater potency.

Converted amounts (≈) assume the structure as drawn. Starred links: 1 amine or outer side, 2 acyl side, 3 side chain; linkers in the order of their positions; H or OH if unused. Positions of bridges follow the written chain, without caps; N, C: chain ends. Non-standard residues stand in square brackets, D forms with d. Residues, ends and D or L forms follow the SMILES beside them. *: point of attachment. hTyr(3S-OH,4S-OH,3'-OSO3H) = N[C@H](C(=O)O)[C@H](O)[C@@H](O)c1ccc(O)c(OS(=O)(=O)O)c1; pTerphenylCO(4''-OnC5H11) = CCCCCOc1ccc(-c2ccc(-c3ccc(C(=O)*)cc3)cc2)cc1; Orn(4R-OH,5R-OH) = O=C([C@H](C[C@@H](O)[C@@H](O)N[*:3])N[*:1])[*:2]; hTyr(3S-OH,4S-OH) = N[C@H](C(=O)O)[C@H](O)[C@@H](O)c1ccc(O)cc1; Pro(3S-OH,4S-Me) = C[C@H]1CN[C@H](C(=O)O)[C@H]1O; X1 = CCCCCOc1ccc(-c2cc(-c3ccc(C(=O)*)cc3)no2)cc1; Gln(3R-OH) = NC(=O)C[C@@H](O)[C@H](N)C(=O)O; Hyp = O=C(O)[C@@H]1C[C@@H](O)CN1

The test system of assay [1] is Nakaseomyces glabratus. Briefly: Antifungal activity against Candida glabrata isolate 31498 expressing wild type Fks1p and Fks2p F659 deletion mutant by CLSI method. The format is functional. Summed up: (§1)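 Broth microdilution MIC per CLSI M27-A3 in RPMI 1640 medium without serum. Caspofungin and micafungin stocks in sterile water; anidulafungin stock in 100% DMSO; stocks kept at −86°C.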

The subject of assay [2] is Nakaseomyces glabratus. Kind of assay: Antifungal activity against Candida glabrata isolate 5847 expressing Fks1p S629P mutant and wild type Fks2p by CLSI method in presence of 50% human serum. The format is functional. In short, it runs like this:
(§2)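 Broth microdilution MIC per CLSI M27-A3 in RPMI 1640 supplemented with 50% serum. Caspofungin and micafungin stocks in sterile water; anidulafungin stock in 100% DMSO; stocks kept at −86°C.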

Assay [3] concerns the target 1,3-beta-glucan synthase (Candida glabrata, UniProt F5BCZ9, D666G). Briefly: Inhibition of Candida glabrata isolate 41400 1,3-beta-D-glucan synthase wild type Fks1p/Fks2p D666G mutant. Further details: species or system Nakaseomyces glabratus. In short, it runs like this:
(§3)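 Cells grown in YPD broth at 35°C with vigorous shaking to early stationary phase. Membrane protein extracted and glucan synthase partially purified by product entrapment. Filtration polymerization assay measured [3H]glucose incorporation into product, started by adding enzyme. Echinocandin serial dilutions spanned 0.01–10,000 ng/ml, with 1% DMSO controls for anidulafungin. IC50 from variable-slope sigmoidal fit.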

In assay [4] the test system is Nakaseomyces glabratus. Briefly: Antifungal activity against Candida glabrata isolate 3168 expressing wild type Fks1p and Fks2p by CLSI method in presence of 50% human serum. The format is functional. In short, it runs like this: as §2
The nature of assay [5]: Inhibition of Candida glabrata isolate 31498 1,3-beta-D-glucan synthase wild type Fks1p/Fks2p F659 deletion mutant. Further details: species or system Nakaseomyces glabratus. Summed up: as §3
Assay [6] relates to Nakaseomyces glabratus. Kind of assay: Antifungal activity against Candida glabrata isolate 42997 expressing Fks1p F625S mutant and wild type Fks2p by CLSI method. Format: functional. In short, it runs like this: as §1
In assay [7] the test system is Nakaseomyces glabratus. Kind of assay: Antifungal activity against Candida glabrata isolate 51916 expressing wild type Fks1p and Fks2p P667T mutant by CLSI method. The format is functional. Summed up:
as §1

The target in assay [8] is 1,3-beta-glucan synthase (Candida glabrata, UniProt F5BCZ9, F659S). Briefly: Inhibition of Candida glabrata isolate 41026 1,3-beta-D-glucan synthase wild type Fks1p/Fks2p F659S mutant. On the set-up: species or system Nakaseomyces glabratus. Summed up: as §3
The nature of assay [9]: Inhibition of Candida glabrata ATCC 90030 wild type 1,3-beta-D-glucan synthase. Further details: species or system Nakaseomyces glabratus. Summed up: as §3
The target in assay [10] is 1,3-beta-glucan synthase component FKS1 (Candida glabrata, UniProt E2GKZ4, D632E). Kind of assay: Inhibition of Candida glabrata isolate 3169 1,3-beta-D-glucan synthase Fks1p D632E mutant/wild type Fks2p. Further details: species or system Nakaseomyces glabratus. Summed up:
as §3

The target of assay [11] is 1,3-beta-glucan synthase component FKS1 (Candida glabrata, UniProt E2GKZ4, S629P). Kind of assay: Inhibition of Candida glabrata isolate 5847 1,3-beta-D-glucan synthase Fks1p S629P mutant/wild type Fks2p. Further details: species or system Nakaseomyces glabratus. In short, it runs like this:
as §3

Assay [12] has as its system Nakaseomyces glabratus. Kind of assay: Antifungal activity against Candida glabrata isolate 5416 expressing wild type Fks1p and Fks2p W1375L mutant by CLSI method. The format is functional. In short, it runs like this:
as §1

The test system of assay [13] is Nakaseomyces glabratus. Kind of assay: Antifungal activity against Candida glabrata isolate 3169 expressing Fks1p D632E mutant and wild type Fks2p by CLSI method. Format: functional. Summed up:
as §1

Assay [14] deals with Nakaseomyces glabratus. Briefly: Antifungal activity against Candida glabrata isolate 41026 expressing wild type Fks1p and Fks2p F659S mutant by CLSI method in presence of 50% human serum. The format is functional. In short, it runs like this:
as §2

Assay [15] deals with Nakaseomyces glabratus. Kind of assay: Antifungal activity against Candida glabrata isolate 21900 expressing Fks1p D632G mutant and wild type Fks2p by CLSI method in presence of 50% human serum. Format: functional. Summed up: as §2

Sequence of 1,3-beta-glucan synthase (Candida glabrata, UniProt F5BCZ9, D666G) (F5BCZ9 entry or part of it D666G): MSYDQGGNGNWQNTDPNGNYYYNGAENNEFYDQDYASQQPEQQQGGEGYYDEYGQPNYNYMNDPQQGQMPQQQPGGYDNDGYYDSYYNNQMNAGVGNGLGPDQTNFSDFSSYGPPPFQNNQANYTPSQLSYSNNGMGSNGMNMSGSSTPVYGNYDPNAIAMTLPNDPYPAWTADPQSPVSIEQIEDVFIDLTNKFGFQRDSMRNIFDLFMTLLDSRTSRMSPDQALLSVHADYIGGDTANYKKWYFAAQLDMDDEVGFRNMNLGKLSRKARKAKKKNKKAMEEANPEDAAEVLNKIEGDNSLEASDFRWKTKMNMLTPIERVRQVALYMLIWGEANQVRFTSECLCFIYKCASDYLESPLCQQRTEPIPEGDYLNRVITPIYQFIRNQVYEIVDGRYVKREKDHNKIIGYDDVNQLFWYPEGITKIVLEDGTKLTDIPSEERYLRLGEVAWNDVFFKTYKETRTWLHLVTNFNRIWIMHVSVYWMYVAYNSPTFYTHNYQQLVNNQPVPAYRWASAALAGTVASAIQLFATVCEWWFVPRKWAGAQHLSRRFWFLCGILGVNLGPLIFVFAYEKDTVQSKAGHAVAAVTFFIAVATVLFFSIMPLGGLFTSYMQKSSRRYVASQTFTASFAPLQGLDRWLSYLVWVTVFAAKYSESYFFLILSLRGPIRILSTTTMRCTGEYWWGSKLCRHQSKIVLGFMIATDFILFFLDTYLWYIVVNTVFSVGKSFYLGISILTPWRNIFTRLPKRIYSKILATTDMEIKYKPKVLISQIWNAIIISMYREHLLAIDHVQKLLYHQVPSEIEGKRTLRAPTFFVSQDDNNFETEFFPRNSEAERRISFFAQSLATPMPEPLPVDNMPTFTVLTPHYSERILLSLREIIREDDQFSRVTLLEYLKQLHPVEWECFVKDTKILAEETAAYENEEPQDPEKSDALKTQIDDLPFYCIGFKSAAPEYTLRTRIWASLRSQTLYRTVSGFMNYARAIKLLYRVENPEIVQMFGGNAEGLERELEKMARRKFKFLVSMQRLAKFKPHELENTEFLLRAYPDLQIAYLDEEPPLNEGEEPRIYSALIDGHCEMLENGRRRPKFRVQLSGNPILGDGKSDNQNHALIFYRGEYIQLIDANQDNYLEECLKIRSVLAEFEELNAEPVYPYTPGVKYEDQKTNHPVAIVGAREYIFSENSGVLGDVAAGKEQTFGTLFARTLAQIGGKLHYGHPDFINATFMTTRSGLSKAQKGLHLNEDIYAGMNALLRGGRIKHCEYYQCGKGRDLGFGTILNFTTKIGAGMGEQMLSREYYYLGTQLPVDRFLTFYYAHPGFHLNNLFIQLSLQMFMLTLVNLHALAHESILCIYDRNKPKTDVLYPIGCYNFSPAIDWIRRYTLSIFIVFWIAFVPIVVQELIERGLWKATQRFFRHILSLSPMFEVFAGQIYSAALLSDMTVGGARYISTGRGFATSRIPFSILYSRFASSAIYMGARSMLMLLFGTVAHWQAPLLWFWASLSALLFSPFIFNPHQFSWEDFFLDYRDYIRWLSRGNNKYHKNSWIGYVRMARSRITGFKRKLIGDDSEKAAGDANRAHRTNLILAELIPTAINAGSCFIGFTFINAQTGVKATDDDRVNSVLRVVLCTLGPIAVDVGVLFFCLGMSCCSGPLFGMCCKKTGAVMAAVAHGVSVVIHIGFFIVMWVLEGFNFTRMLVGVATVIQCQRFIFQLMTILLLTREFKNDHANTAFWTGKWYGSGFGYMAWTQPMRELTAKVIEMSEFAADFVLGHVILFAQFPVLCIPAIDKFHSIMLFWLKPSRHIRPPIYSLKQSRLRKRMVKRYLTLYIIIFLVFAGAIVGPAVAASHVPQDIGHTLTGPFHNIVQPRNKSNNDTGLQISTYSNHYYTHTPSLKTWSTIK
Sequence of 1,3-beta-glucan synthase component FKS1 (Candida glabrata, UniProt E2GKZ4, D632E) (E2GKZ4 entry or part of it D632E): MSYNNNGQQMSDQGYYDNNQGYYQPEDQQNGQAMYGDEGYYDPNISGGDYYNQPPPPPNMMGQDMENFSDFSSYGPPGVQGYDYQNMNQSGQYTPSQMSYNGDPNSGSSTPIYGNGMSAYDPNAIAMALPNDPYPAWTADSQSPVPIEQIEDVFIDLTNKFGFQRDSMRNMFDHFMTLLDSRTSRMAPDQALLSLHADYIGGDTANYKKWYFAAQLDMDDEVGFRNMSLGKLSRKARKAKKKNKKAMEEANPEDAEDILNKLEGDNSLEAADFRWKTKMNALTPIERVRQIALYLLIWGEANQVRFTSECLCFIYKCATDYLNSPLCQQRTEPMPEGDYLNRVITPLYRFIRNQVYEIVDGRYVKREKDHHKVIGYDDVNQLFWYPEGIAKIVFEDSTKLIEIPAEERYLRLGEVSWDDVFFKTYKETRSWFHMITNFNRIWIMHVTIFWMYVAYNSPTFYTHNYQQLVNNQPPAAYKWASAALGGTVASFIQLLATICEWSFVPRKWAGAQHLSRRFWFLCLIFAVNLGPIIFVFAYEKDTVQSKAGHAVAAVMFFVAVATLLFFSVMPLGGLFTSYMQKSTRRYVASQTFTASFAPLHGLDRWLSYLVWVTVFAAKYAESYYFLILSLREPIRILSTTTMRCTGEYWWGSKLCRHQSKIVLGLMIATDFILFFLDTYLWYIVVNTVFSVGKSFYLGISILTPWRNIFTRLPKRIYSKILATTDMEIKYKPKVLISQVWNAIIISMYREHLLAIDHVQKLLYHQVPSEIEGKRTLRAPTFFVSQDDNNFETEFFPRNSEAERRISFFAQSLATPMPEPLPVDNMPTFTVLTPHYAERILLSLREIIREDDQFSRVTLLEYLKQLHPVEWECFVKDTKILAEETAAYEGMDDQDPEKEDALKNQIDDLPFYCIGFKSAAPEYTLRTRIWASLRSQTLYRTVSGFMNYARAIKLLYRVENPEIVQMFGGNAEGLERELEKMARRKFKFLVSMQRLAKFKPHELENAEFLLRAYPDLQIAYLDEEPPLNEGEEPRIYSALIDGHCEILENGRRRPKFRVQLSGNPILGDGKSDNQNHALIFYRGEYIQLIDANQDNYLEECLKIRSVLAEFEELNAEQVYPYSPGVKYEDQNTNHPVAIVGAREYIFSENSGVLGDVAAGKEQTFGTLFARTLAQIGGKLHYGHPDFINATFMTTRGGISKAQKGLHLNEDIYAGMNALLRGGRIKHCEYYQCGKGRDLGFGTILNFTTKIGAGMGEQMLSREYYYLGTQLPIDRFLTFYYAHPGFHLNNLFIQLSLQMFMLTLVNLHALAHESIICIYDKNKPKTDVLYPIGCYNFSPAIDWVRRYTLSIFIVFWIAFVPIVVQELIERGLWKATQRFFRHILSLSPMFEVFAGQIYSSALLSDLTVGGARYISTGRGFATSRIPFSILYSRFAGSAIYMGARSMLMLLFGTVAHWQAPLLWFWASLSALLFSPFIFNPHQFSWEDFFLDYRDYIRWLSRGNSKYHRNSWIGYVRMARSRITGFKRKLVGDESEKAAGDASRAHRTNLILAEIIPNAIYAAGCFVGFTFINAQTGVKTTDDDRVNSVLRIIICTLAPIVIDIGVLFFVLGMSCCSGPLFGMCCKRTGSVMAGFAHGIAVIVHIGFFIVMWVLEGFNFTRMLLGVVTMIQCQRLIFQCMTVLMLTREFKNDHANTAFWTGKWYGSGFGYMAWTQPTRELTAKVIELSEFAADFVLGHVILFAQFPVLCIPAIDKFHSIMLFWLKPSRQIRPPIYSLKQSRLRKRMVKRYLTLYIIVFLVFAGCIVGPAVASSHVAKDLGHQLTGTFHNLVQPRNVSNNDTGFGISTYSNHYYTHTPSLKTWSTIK

In the case of `CCCCCOc1ccc(-c2cc(-c3ccc(C(=O)N[C@H]4C[C@@H](O)[C@@H](O)NC(=O)[C@@H]5[C@@H](O)[C@@H](C)CN5C(=O)[C@H]([C@H](O)CC(N)=O)NC(=O)[C@H]([C@H](O)[C@@H](O)c5ccc(O)c(OS(=O)(=O)O)c5)NC(=O)[C@@H]5C[C@@H](O)CN5C(=O)[C@H]([C@@H](C)O)NC4=O)cc3)no2)cc1` [MICAFUNGIN] (X1-[Orn(4R-OH,5R-OH)]T[Hyp][hTyr(3S-OH,4S-OH,3'-OSO3H)][Gln(3R-OH)][Pro(3S-OH,4S-Me)]; lactam 1-C), the MIC against Nakaseomyces glabratus [1] was 4 µg/mL (≈ 3.15 µM); in the assay with Nakaseomyces glabratus [2], 8 µg/mL; in the assay on Nakaseomyces glabratus [4] it was 0.5 µg/mL; against Nakaseomyces glabratus [6], 0.5 µg/mL (≈ 0.394 µM); against Nakaseomyces glabratus [7], 0.4 µg/mL (≈ 0.315 µM); with Nakaseomyces glabratus [12], 0.25 µg/mL (≈ 0.197 µM). Further, the values for the MIC in the assay on Nakaseomyces glabratus [13], in the assay on Nakaseomyces glabratus [14] and in the assay on Nakaseomyces glabratus [15] were 2.52 µg/mL (≈ 1.98 µM), 16 µg/mL and 8 µg/mL, respectively. The IC50 was 79.2 nM against 1,3-beta-glucan synthase [3]; 0.1235 µg/mL (≈ 0.0972 µM) in assay [5]; 840 nM on 1,3-beta-glucan synthase [8]; 0.00071 µg/mL (≈ 0.000559 µM) in assay [9]; 350 nM in assay [10]; 673 nM in [11].

For the compound `CCCCCOc1ccc(-c2ccc(-c3ccc(C(=O)N[C@H]4C[C@@H](O)[C@@H](O)NC(=O)[C@@H]5[C@@H](O)[C@@H](C)CN5C(=O)[C@H]([C@@H](C)O)NC(=O)[C@H]([C@H](O)[C@@H](O)c5ccc(O)cc5)NC(=O)[C@@H]5C[C@@H](O)CN5C(=O)[C@H]([C@@H](C)O)NC4=O)cc3)cc2)cc1` [ANIDULAFUNGIN] ({pTerphenylCO(4''-OnC5H11)}-[Orn(4R-OH,5R-OH)]T[Hyp][hTyr(3S-OH,4S-OH)]T[Pro(3S-OH,4S-Me)]; lactam 1-C), the MIC in the assay on Nakaseomyces glabratus [1] was 2 µg/mL (≈ 1.75 µM); in the assay with Nakaseomyces glabratus [2] it was 8 µg/mL; with Nakaseomyces glabratus [4] it was 0.5 µg/mL; against Nakaseomyces glabratus [6], 2 µg/mL (≈ 1.75 µM); in the assay on Nakaseomyces glabratus [7], 1.59 µg/mL (≈ 1.39 µM); with Nakaseomyces glabratus [12], 0.25 µg/mL (≈ 0.219 µM). Also, the MIC with Nakaseomyces glabratus [13] was determined as 2 µg/mL (≈ 1.75 µM); with Nakaseomyces glabratus [14] it was 16 µg/mL; in the assay on Nakaseomyces glabratus [15] it was 8 µg/mL. Moreover, the IC50 on 1,3-beta-glucan synthase [3] is 154 nM; in assay [5] it was 0.16 µg/mL (≈ 0.14 µM); at 1,3-beta-glucan synthase [8] it was 753 nM; in [9] it was 0.00191 µg/mL (≈ 0.00168 µM); in assay [10], 133 nM; in assay [11], 3380 nM.

For the compound `CC[C@H](C)C[C@H](C)CCCCCCCCC(=O)N[C@H]1C[C@@H](O)[C@@H](NCCN)NC(=O)[C@@H]2[C@@H](O)CCN2C(=O)[C@H]([C@H](O)CCN)NC(=O)[C@H]([C@H](O)[C@@H](O)c2ccc(O)cc2)NC(=O)[C@@H]2C[C@@H](O)CN2C(=O)[C@H]([C@@H](C)O)NC1=O` [CASPOFUNGIN], the MIC in the assay on Nakaseomyces glabratus [1] came out at 2 µg/mL (≈ 1.83 µM); with Nakaseomyces glabratus [2], 8 µg/mL; in the assay with Nakaseomyces glabratus [4], 0.12 µg/mL; against Nakaseomyces glabratus [6], 8 µg/mL (≈ 7.32 µM); against Nakaseomyces glabratus [7] it was 2 µg/mL (≈ 1.83 µM); with Nakaseomyces glabratus [12], 4 µg/mL (≈ 3.66 µM). The MIC was 2.52 µg/mL (≈ 2.3 µM) in the assay on Nakaseomyces glabratus [13], 16 µg/mL in the assay with Nakaseomyces glabratus [14] and 16 µg/mL with Nakaseomyces glabratus [15]. The IC50 against 1,3-beta-glucan synthase [3] is 463 nM; in [5], 0.1172 µg/mL (≈ 0.107 µM); on 1,3-beta-glucan synthase [8], 973 nM; in [9], 0.00192 µg/mL (≈ 0.00176 µM); in [10], 772 nM; in assay [11] it was 4560 nM.
